Bioassay records from PubChem BioAssay.
Rows were chosen to be rich in hits. Some 2.4% of all compounds tested hit in one or more screens of this group.
ERAP1 HTS inh – ERAP1 (human) enzyme inhibition | Q9NZ08 | recombinant ERAP1, Leu-AMC fluorescence, 60 min | inhibition, % at 10.7 µM | actives 0.15% (n = 340,000) | AID 652197;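 active means mean replicate inhibition of at least 30%, or all replicates individually reaching that 30% level; inactive means mean below 30% and not every replicate reaching it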;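 further: 0% = neutral control wells and 100% = L-leucinethiol positive control wells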
Target sequence (Q9NZ08 whole entry, looked up): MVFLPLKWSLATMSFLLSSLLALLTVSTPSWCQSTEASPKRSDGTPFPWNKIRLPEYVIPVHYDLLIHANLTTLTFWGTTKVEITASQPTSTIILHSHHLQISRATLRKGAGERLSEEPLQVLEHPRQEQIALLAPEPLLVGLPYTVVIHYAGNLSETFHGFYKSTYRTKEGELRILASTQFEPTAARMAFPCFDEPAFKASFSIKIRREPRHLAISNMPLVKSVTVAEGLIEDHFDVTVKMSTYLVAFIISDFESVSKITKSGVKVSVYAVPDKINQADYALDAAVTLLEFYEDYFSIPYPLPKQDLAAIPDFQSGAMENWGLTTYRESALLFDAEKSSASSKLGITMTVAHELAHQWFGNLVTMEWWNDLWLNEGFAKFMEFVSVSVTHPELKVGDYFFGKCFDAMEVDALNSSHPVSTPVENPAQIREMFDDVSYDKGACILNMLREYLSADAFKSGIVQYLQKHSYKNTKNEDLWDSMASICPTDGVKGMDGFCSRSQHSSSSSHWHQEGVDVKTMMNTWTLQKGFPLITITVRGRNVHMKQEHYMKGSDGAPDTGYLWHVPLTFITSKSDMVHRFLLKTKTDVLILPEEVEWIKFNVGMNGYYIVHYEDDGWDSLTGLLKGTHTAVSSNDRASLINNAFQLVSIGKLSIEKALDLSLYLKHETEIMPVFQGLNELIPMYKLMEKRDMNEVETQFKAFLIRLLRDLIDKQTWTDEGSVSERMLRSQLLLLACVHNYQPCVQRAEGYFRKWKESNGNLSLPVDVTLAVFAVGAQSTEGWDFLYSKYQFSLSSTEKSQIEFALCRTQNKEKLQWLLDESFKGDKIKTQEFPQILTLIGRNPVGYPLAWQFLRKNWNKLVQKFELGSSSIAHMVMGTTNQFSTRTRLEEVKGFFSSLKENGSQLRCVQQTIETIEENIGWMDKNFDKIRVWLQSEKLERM
ARNT-TACC3 inh – disruptors of human ARNT/TACC3 interaction. Q9Y6A5. AlphaScreen His-ARNT PAS-B/GST-TACC3 binding, luminescence; TACC3 fragment carries E629A point mutation. inhibition, % at 9.99 µM. actives 0.66% (n = 390,000). AID 623870;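 active means mean inhibition of replicates at least 50% and at least half of replicates each reaching 50%; inconclusive means half or more replicates reach 50% but mean below 50%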;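 further: 0% = complete ARNT plus TACC3 wells and 100% = ARNT alone without TACC3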
Ecoli rRNA inh – inhibitors of bacterial rRNA selective over humanized ribosomes. E. coli WT GFP vs humanized-ribosome RFP mutants, fluorescence, 24 h; hits give low values; DMSO median 0, no signal -100. GFP signal change (wild-type ribosome), % (test concentration not listed). actives 1.6% (n = 350,000). AID 720706;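 active means significant combined selectivity score with lowered wild-type GFP, culture density cut under 30%, mutant RFP and density less affected; inactive means any of these conditions unmet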
S100A4 MyoIIA – S100A4-myosin IIA interaction inhibition; P26447; S100A4/TAMRA-MyoIIA peptide fluorescence polarization; inhibition, % at 10.7 µM; actives 0.14% (n = 360,000); AID 652163;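 active means mean inhibition of at least 70% across replicates, with every replicate also reaching that level; inconclusive means mean inhibition reaches 70% but some replicates fall short; inactive means mean inhibition below 70%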
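Compound dosing: one dose per compound; test system: human S100A4 monomer with TAMRA-labelled myosin IIA peptide; probe or stimulus: TAMRA-labelled myosin IIA heavy-chain peptide probe, 5 nM; medium: HEPES buffer with Ca2+, pH 7.2; schedule: 5 min incubation before reading; benchmarks: neutral control DMSO, positive control TFP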
PGC1a acetyl inh – PGC1a acetylation modulation, inhibitor mode | U2OS PGC1a acetylation, AlphaScreen anti-acetyl-lysine; with virally co-expressed GCN5 acetyltransferase | inhibition, % at 15.6 µM | actives 0.17% (n = 350,000) | AID 651687;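 active means every replicate shows inhibition of at least 40%; inconclusive means mean inhibition at least 40% but some replicate below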;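 further: 0% = neutral control wells and 100% = positive control wells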
Casp6 inh – caspase-6 (human) enzyme inhibition; purified caspase-6, Z-VEID-R110 cleavage fluorescence; actives 0.53% (n = 350,000); P55212; inhibition, % at 12.5 µM;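 active means mean inhibition across replicates at least about 35%, with every replicate also reaching that limit, limit read from the data; inconclusive means only one of the two criteria met; inactive means neither criterion met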;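 further: 0% = median of neutral control wells and 100% = no fluorescence left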
HepG2 tox – kills or reduces viability of HepG2 cells. shares compounds with Ecoli rRNA inh. ATP luminescence, 72 h. activity change, negative = cytotoxicity, unspecified at 26 µM. 30 tested, under 10 active;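 active means compounds whose fitted half-maximal signal-loss concentration is at most twice their highest valid dose; inconclusive means flat curve with 30 to 70% signal loss, or poor fit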
AID977621 – growth inhibition of wild-type GFP E. coli, dose response, H69 mutant RFP, cherry-pick. E. coli wild-type GFP strain growth, fluorescence, 24 h. 1,900 tested, under 10 active. shares compounds with Ecoli rRNA inh. activity change, negative = inhibition at 50 µM;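 active means Wild-type ribosome reporter drop at least double the humanized mutant ribosome reporter drop, growth loss under a set limit; inconclusive means no clear call, values can overlap the other calls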;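 further: wild-type GFP and H69 mutant RFP strains grown together 50/50 in each well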
AID977628 – growth of wild-type and h24-humanized E. coli strains – h24 mutant RFP vs wild-type GFP, cherry-pick, dose response; shares compounds with Ecoli rRNA inh; E. coli WT GFP strain growth, fluorescence, 24 h; activity change, negative = inhibition at 50 µM; 1,900 tested, under 10 active; AID 977628;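 active means compound lowering the normal-ribosome reporter at least twice as much as the humanized-ribosome reporter, growth loss under a set limit; inconclusive means no clear call, values can overlap the other calls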;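 further: wild-type GFP and h24 humanized RFP strains co-cultured 1 to 1 per well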
* = called active by the depositor; ? = inconclusive; . = no result shown.

SMILES	ERAP1 HTS inh	ARNT-TACC3 inh	Ecoli rRNA inh	S100A4 MyoIIA	PGC1a acetyl inh	Casp6 inh	AID977621	AID977628	others
O=C(N[C@H]1C=C[C@H](CC(=O)N2CCOCC2)O[C@@H]1CO)c1ccc2c(c1)OCO2	-2	-2	2	6	-3	-3	.	.
Cc1csc2c(N3CCC(C(=O)O)CC3)ncnc12	1	-2	-32*	2	.	-5	.	?
C[C@@H]1CCCCO[C@H](CN(C)C(=O)Nc2ccc3c(c2)OCO3)[C@H](C)CN([C@@H](C)CO)C(=O)c2cc(NS(=O)(=O)c3cccs3)ccc2O1	0	-7	1	-9	5	-2	.	.
O=C(Nc1ccccc1)N[C@@H]1CC[C@H](CCn2cc(C3(O)CCCC3)nn2)O[C@H]1CO	2	-1	-2	10	-8	-6	.	.
COc1cc2c(cc1[N+](=O)[O-])-c1ccc([N+](=O)[O-])cc1C2	-1	.	-23*	6	7	-1	.	?	HepG2 tox=-23
COc1cccc(C(=O)Nc2cc(C)nn2-c2ccccc2)c1OC	2	-28	-34*	-1	-1	1	.	.	HepG2 tox=14
c1ccc(CN2CCN(c3ncccn3)CC2)cc1	-2	-3	9	15	3	-4	.	.
Cc1ccc(S(=O)(=O)N[C@@H]2CC[C@@H](CC(=O)NCc3ccncn3)O[C@@H]2CO)cc1	0	0	2	2	2	2	.	.
O=C(NCC1CCCCC1)[C@@H]1[C@@H](CO)[C@@H]2Cn3c(ccc(C4=CCCCC4)c3=O)[C@H]1N2	-3	-2	-5	7	.	2	.	.
C=CCn1c(-c2ccccc2)cc(SC)c(C#N)c1=O	5	0	8	-3	.	2	.	.
O=C(Nc1ccc(F)cc1)N[C@H]1CC[C@H](CC(=O)N2CCCCC2)O[C@H]1CO	0	.	1	-3	1	1	.	.
CCOc1ccc2[nH]c3c(NCCN(C)C)ncnc3c2c1	2	13	-13*	12	-7	-7	-2.4	?
CO[C@H]1CN(C)C(=O)c2cc(NC(=O)Nc3cccc(Cl)c3)ccc2OC[C@@H](C)N(C)C[C@@H]1C	.	.	-4	.	1	.	.	.
CCC(/C=C1\Sc2ccc(OC)cc2N1CCO)=C\c1sc2ccc(OC)cc2[n+]1CCO	-1	6	4	-59	8	-7	.	.
O=C(/C=C/c1cccc([N+](=O)[O-])c1)N1CCN(c2ccc(F)cc2)CC1	.	0	.	.	11	.	.	.
COc1ccc(CN2C(=O)CC(Cc3cc(C)cc(C)c3)C2=O)cc1OC (stereo not drawn)	-2	-2	-20*	-5	.	-2	-7.8	.
CN(C)c1ccc(N/C=C/C(=O)c2ccccc2)cc1	.	11	.	.	9	.	.	.
C[C@H]1CCCCO[C@H](CN(C)C)[C@@H](C)CN([C@@H](C)CO)C(=O)c2cc(NC(=O)Nc3cccc4ccccc34)ccc2O1	2	1	0	19	-3	4	-9.3	?
CC(C)NC(=O)N1CCCCN2[C@H](CO)[C@@H](c3ccc(C#Cc4ccccc4)cc3)[C@H]2C1	0	16	-60	20	-7	1	.	.
C[C@@H]1CN([C@@H](C)CO)C(=O)c2cc(NC(=O)Nc3cccc4ccccc34)ccc2O[C@@H](C)CCCCO[C@H]1CN(C)C	2	4	-1	8	-4	0	-6.2	2.7
C[C@@H]1CN([C@H](C)CO)C(=O)c2cccc(NS(=O)(=O)c3cccs3)c2O[C@@H]1CN(C)Cc1ccc(Oc2ccccc2)cc1	0	8	2	-4	5	-3	.	.
CC1CN(CC(=O)Nc2nc3ccccc3s2)CC(C)O1 (stereo not drawn)	1	0	-15*	-7	5	-1	5.1	?
COCC(=O)N1CC2(CN(Cc3ccccc3Cl)C2)c2c([nH]c3cc(OC)ccc23)[C@H]1CO	.	.	-12	.	.	.	.	.
O=S(=O)(Nc1ccccc1N1CCCCC1)c1cccs1	0	-10	-33*	2	-7	-3	-4.5	-8.4
Cc1cc(NCc2ccccn2)n2nc(C)c(-c3ccccc3)c2n1	2	36	-47*	18	.	-1	-4.5	?
CC(C)[C@@H]1CC[C@@H](C)C[C@H]1O	0	.	-14*	-5	-7	-7	-8.1	?
COc1ccc(OCCCCN(C)Cc2ccccc2)cc1	-2	.	12	0	.	-2	.	.
Cc1nn(CC(=O)OCCOc2ccc(Br)cc2)c(C)c1[N+](=O)[O-]	-4	-3	-25*	-3	8	-1	-12	?
O=[N+]([O-])c1cncc([N+](=O)[O-])c1Nc1cccc(O)c1	2	18	-26*	3	-4	5	.	-11
